Screening results: PubChem BioAssay, several laboratories
Compounds with a hit are over-represented: about 3.9% of the library has one in this group of screens.
STAT1 act = STAT1 signaling activation | hit rate 2.6% among 200,000 | NIH 3T3 STAT1-luciferase reporter, IFN-gamma, luminescence; 100% = IFN-gamma alone, no compound | activation (% of control), % at 5.5 µM;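 active = activation above the screen-wide mean activation plus 3 SD, cut at about 130% in these data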;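 note: raw ratio to IFN-gamma control signal so 100% means no change and 0% no light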
NF-kB neuron act = NF-kB expression increase, human neuronal cells; NF-kB reporter expression; stronger effect = higher value; fold change at 12.5 µM; hit rate 1.6% among 190,000; AID 1239; in the data active = fold change above about 3.3
STAT1 inh-1 = reduces IFN-gamma driven STAT1 reporter signal. NIH 3T3 STAT1-luciferase reporter, luminescence. inhibition, % at 5.5 µM. hit rate 0.35% among 200,000;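 active = inhibition above a set limit, the mean inhibition across all tested compounds plus 3 SD, cut at about 34% in these data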;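 note: 0% = IFN-gamma with DMSO and 100% = IFN-gamma with 300 µM nifuroxazide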
APP 5'UTR act = activates APP 5'UTR luciferase reporter; SH-SY5Y APP 5'UTR luciferase reporter, luminescence; zero percent = DMSO vehicle wells; hit rate 1% among 190,000; AID 1276; activation, % at 2 µM;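 active = activation above a set limit, based on mean plus 3 SD of controls, cut at about 140% in these data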
STAT3 activator = STAT3 signaling activation; U3A cells, IL-6 STAT3-luciferase reporter, luminescence; 100% = signal with IL-6 EC80 alone; activation (% of control), % at 5.6 µM; hit rate 0.91% among 190,000; AID 871;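 active = activation above the screen-wide mean of compound activation plus 3 SD, cut at about 130% in these data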;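 note: 0% = background luminescence of wells with medium and substrate only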
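System – human U3A cells carrying STAT3-luciferase construct · Probe or stimulus – Interleukin-6, 33 ng/mL · Schedule – compound 1 h, then IL-6 6 h at 37 °C · Signal – luminescence from STAT3-driven luciferase reporter · Evaluation – percent of IL-6-only median luminescence · Benchmarks – IL-6-only high control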
Pf gametocyte = inhibitors of late stage P. falciparum gametocyte viability; P. falciparum stage V gametocytes, ATP luminescence, 24 h; inhibition, % at 10.9 µM; hit rate 0.065% among 150,000; AID 743093;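 active = inhibition above the mean plus 3 SD of compounds within the control limits, set per campaign, cut at about 38% in these data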;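 note: 0% = DMSO wells and 100% = medium only without gametocytes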
STAT1 inh-2 = confirmation of STAT1 signaling inhibitors | shares compounds with STAT1 inh-1 | NIH 3T3 STAT1-luciferase reporter, IFN-gamma, luminescence | inhibition, % at 5.5 µM | hit rate 55% among 200 | AID 1263;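 active = triplicate mean inhibition exceeding the hit cutoff computed for the primary STAT1 screen, cut at about 35% in these data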;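 note: 0% = DMSO with IFN-gamma and 100% = 300 µM nifuroxazide with IFN-gamma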
NFkB inh STAT1ct = inhibits NF-kappaB, counter-screen to STAT1 inhibitors; hit rate 30% among 200; shares compounds with STAT1 inh-1; HEK293T NF-kB luciferase reporter, TNF-alpha induced, luminescence; inhibition, % at 5.7 µM; AID 1303;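 active = inhibition above the mean of solvent-only control wells plus 3 SD of those wells, cut at about 15% in these data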;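 note: 0% = DMSO with TNF-alpha and 100% = MG-132 control with TNF-alpha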
STAT3 inh STAT1c = inhibits STAT3, counter-screen to STAT1 inhibitors | shares compounds with STAT1 inh-1 | U3A cells, IL-6 STAT3 luciferase reporter, luminescence; cells lacking STAT1 | inhibition, % at 5.7 µM | hit rate 20% among 200;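 active = inhibition above the mean of solvent-only control wells plus 3 SD, set per campaign, cut at about 25% in these data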;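 note: 0% = IL-6 plus DMSO and 100% = IL-6 plus nifuroxazide control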
* marks the source's active call; other numbers are inactive results; . = no result given.

SMILES | STAT1 act | NF-kB neuron act | STAT1 inh-1 | APP 5'UTR act | STAT3 activator | Pf gametocyte | STAT1 inh-2 | NFkB inh STAT1ct | STAT3 inh STAT1c
CCN(CC(=O)NCc1ccc(Cl)cc1)C(=O)/C=C/c1cccs1 | 36 | 0.89 | 68* | 1 | 109 | -25 | 8 | 2 | 3
COc1cccc(-n2nnnc2S(C)(=O)=O)c1 | 66 | 1.1 | 35* | -4 | 90 | . | 44* | 9 | -48
COc1ccccc1-c1cc(C(F)(F)F)nc(S(=O)(=O)CCCC(=O)N2CCOCC2)n1 | 61 | 1.4 | 43* | 4 | 98 | 2 | 44* | 1 | 7
O=C(O)c1ccc(N/N=C/c2cc3c(cc2[N+](=O)[O-])OCO3)cc1 | 65 | 0.9 | 36* | 24 | 73 | 1 | 65* | 45* | 15
O=c1c(Cc2ccccc2)c(O)ccn1C1CCCCCCC1 | 100 | 0.95 | -3 | 7 | 106 | 1 | . | . | .
CC(=O)c1cnc2cc(C)nn2c1C | 112 | 1 | -13 | -1 | 112 | . | . | . | .
COc1cc(OC)c(NC(=O)N2CCOCC2)cc1Cl | . | . | . | . | . | -1 | . | . | .
CCOC(=O)C1=C(CC)Nc2ccccc2N=C1NC(=O)c1ccc(OC)c(S(=O)(=O)N2CCCCC2C)c1 (stereo not given) | 65 | 1.1 | 37* | 17 | 107 | . | 17 | -2 | -22
Cc1ccccc1NC(=O)C(=Cc1ccc(C(=O)O)cc1)C(=O)Nc1ccccc1C | 62 | 0.69 | 41* | -9 | 111 | -15 | 46* | -1 | -15
CCOC(=O)N1CCN(C(=S)NC(=O)c2cc(Br)ccc2Cl)CC1 | 58 | 0.95 | 44* | 16 | 96 | -6 | 20 | -8 | 0
CC(C)COc1ccc(C/C(N)=N/n2cnnc2)cc1 | 67 | 0.87 | 35* | 18 | 80 | . | 32 | 11 | 39*
Cc1ccccc1-c1nc2cc(Cl)ccc2o1 | 126 | 2.5 | -28 | 40 | 127 | . | . | . | .
O=C(CSc1nc2ccccc2c(=O)n1Cc1ccco1)N1CCCC1 | 66 | 0.77 | 37* | 17 | 98 | . | 19 | 10 | 10
Cc1sc(NC(=S)Nc2ccc(F)cc2)c(C(N)=O)c1C | 99 | 1.1 | -1 | 9 | 86 | -3 | . | . | .
CC(C(=O)Nc1ccc(S(N)(=O)=O)cc1)N1CCc2ccccc21 (stereo not given) | 96 | 1.1 | 3 | 15 | 103 | -13 | . | . | .
Cc1cc(O)ccc1N1C(=O)c2cccc3cc([N+](=O)[O-])cc(c23)C1=O | 56 | 1.4 | 46* | 6 | 87 | 1 | 30 | 0 | 9
CCOC(=O)N1CCN(C(=O)CCn2c(=S)[nH]c3ccsc3c2=O)CC1 | 55 | 0.89 | 48* | -2 | 91 | -7 | 19 | -4 | -1
Cc1ccc(NC(=O)c2ccc(Br)o2)c([N+](=O)[O-])c1 | . | . | . | . | . | -4 | . | . | .
C/C(=N\NC(=O)c1c(Br)c(C)nn1C)c1cccc(NC(=O)c2ccccc2F)c1 | 104 | 1.2 | -5 | -12 | 85 | . | . | . | .
CC(=O)NC(Cc1ccccc1C)C(=O)NC1CCN(c2ncccc2[N+](=O)[O-])CC1 (stereo not given) | 101 | 0.96 | -1 | 10 | 101 | 0 | . | . | .
O=C(O)c1ccccc1C(=O)Nc1ccc(Oc2cccc3ccccc23)cc1 | 42 | 1.1 | 63* | -59 | 81 | . | 18 | 23* | -13
N/C(=N\OC(=O)c1ccc(Cl)cc1[N+](=O)[O-])c1cccnc1 | . | . | . | . | . | 4 | . | . | .
COc1cc(C(=O)Nc2cccc(NC(=O)c3cccs3)c2)cc(OC)c1OC | . | . | . | . | . | -3 | . | . | .
Cc1c(C(=O)Nc2cccc(Cl)c2)c2ccccn2c1CCc1ccncc1 | 68 | 0.9 | 35* | 10 | 99 | -6 | 23 | -9 | -5
Cc1cc(C(=O)CSc2nncs2)c(C)n1Cc1ccco1 | 67 | 4.7* | 35* | 181* | 67 | -8 | -15 | 20* | 26*
O=C(CCl)N(c1ccccc1)c1ccccc1 | 66 | 0.15 | 36* | -45 | 76 | -15 | 36* | 24* | 24
